According to ChEMBL document CHEMBL2169809, “Identification of high-affinity P2Y₁₂ antagonists based on a phenylpyrazole glutamic acid piperazine backbone” (J Med Chem, 2012):

How the values were obtained:
[1] = target: P2Y purinoceptor 12 (Homo sapiens, UniProt Q9H244); assay: Displacement of [33P]2-MeS-ADP from human recombinant P2Y12 receptor expressed in CHO cell membranes by scintillation counting method
[2] = tested on: Platelet; assay: Inhibition of ADP-stimulated platelet aggregation in human platelet rich plasma by 96-well format based turbidimetric method; format: functional
Outline: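 Citrated (ACD-A) donor blood was spun at 150g for 15 min at room temperature to give PRP. PRP was adjusted with PPP to 3 × 10^8 platelets/mL. Compound, diluted in NaCl, was preincubated with hPRP for 5 min before ADP was added.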

[3] = tested on: Platelet; assay: Inhibition of ADP-stimulated platelet aggregation in human platelet rich plasma by light transmission aggregometry based Born method; format: functional, cell-based

Chain of P2Y purinoceptor 12 (Q9H244 whole entry): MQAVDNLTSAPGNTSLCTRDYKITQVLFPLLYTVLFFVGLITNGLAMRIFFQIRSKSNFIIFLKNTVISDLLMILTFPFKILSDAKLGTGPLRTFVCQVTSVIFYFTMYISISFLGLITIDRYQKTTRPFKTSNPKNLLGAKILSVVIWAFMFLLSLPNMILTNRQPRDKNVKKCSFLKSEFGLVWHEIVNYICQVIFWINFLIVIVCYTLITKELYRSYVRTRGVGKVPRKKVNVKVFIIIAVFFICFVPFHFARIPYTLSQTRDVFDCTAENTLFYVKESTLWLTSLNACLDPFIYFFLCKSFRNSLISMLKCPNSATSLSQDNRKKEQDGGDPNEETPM

SMILES | Ki [1] [µM] | IC50 [2] [µM] | IC50 [3] [µM]
CCOC(=O)N1CCN(C(=O)[C@H](CCC(=O)O)NC(=O)c2cc(OCC(=O)N3CCC[C@@H]3C(=O)NC3CC3)n(-c3ccccc3)n2)CC1 | 0.958 | – | –
CCC[C@H](NC(=O)c1cc(OCC(=O)N2CCC[C@H]2C(=O)NC2CCC2)n(-c2ccccc2)n1)C(=O)N1CCN(C(=O)OCC)CC1 | 0.172 | 3.61 | –
CCOC(=O)N1CCN(C(=O)[C@H](CCC(=O)O)NC(=O)c2cc(OCC(=O)N3CC(C(=O)NC4CCC4)C3)n(-c3ccccc3)n2)CC1 | 0.613 | 2.94 | –
CCCCOC(=O)N1CCN(C(=O)[C@H](CCc2nnn[nH]2)NC(=O)c2cc(OCC(=O)N3CCC[C@H]3C(=O)NC3CCC3)n(-c3ccccc3)n2)CC1 | – | 0.05 | 0.079
CCOC(=O)N1CCN(C(=O)[C@H](CCC(=O)O)NC(=O)c2cc(OCC(=O)N3CCC[C@H]3c3ccccc3)n(-c3ccccc3)n2)CC1 | 0.033 | – | –
CCCCOC(=O)N1CCC(NC(=O)[C@H](CCC(=O)O)NC(=O)c2cc(OCC(=O)N3CCC[C@H]3C(=O)NC3CCC3)n(-c3ccccc3)n2)C1 (stereo partly drawn) | 0.193 | > 5 | –
CCCSc1nc(N[C@@H]2C[C@H]2c2ccc(F)c(F)c2)c2nnn([C@@H]3C[C@H](OCCO)[C@@H](O)[C@H]3O)c2n1 [TICAGRELOR] | 0.014 | 1.83 | –
CCOC(=O)N1CCN(C(=O)[C@H](CCC(=O)O)NC(=O)c2cc(OCC(=O)N3CCC(C(=O)NC4CCC4)C3)n(-c3ccccc3)n2)CC1 (stereo partly drawn) | 0.238 | 3.13 | –
CCOC(=O)N1CCN(C(=O)[C@H](CCCCO)NC(=O)c2cc(OCC(=O)N3CCC[C@H]3C(=O)NC3CCC3)n(-c3ccccc3)n2)CC1 | 0.202 | 2.4 | –
CCOC(=O)N1CCN(C(=O)[C@H](CCC(=O)O)NC(=O)c2cc(OCC(N)=O)n(-c3ccccc3)n2)CC1 | 2.72 | 9.05 | –
CCOC(=O)N1CCN(C(=O)[C@H](CCC(=O)O)NC(=O)c2cc(OCC(=O)N3CCC[C@H]3c3nc(C)c[nH]3)n(-c3ccccc3)n2)CC1 | 0.056 | 0.38 | –
CCOC(=O)N1CCN(C(=O)[C@H](CCC(=O)O)NC(=O)c2cc(OCC(=O)N3CCC[C@H]3C(=O)N3CCCC3)n(-c3ccccc3)n2)CC1 | 0.219 | 0.6 | –
CCOC(=O)N1CCC(NC(=O)[C@H](CCC(=O)O)NC(=O)c2cc(OCC(=O)N3CCC[C@H]3C(=O)NC3CCC3)n(-c3ccccc3)n2)CC1 | > 5 | > 5 | –
CCOC(=O)N1CCN(C(=O)[C@H](CCC(=O)O)NC(=O)c2cc(OCC(=O)N3CC[C@@H](O)C3)n(-c3ccccc3)n2)CC1 | 0.459 | 1.37 | –
CCOC(=O)N1CCN(C(=O)[C@H](CCN)NC(=O)c2cc(OCC(=O)N3CCC[C@H]3C(=O)NC3CCC3)n(-c3ccccc3)n2)CC1 | 0.18 | 3.77 | –
CCOC(=O)N1CCN(C(=O)[C@H](CCC(=O)O)NC(=O)c2cc(OCC(=O)N3CCC[C@H]3C(=O)NC3CC3)n(-c3ccccc3)n2)CC1 | 0.105 | 0.013 | –
CCOC(=O)N1CCN(C(=O)[C@H](CCC(=O)O)NC(=O)c2cc(OCC(=O)N3CCC[C@H]3C(=O)NC3CCC3)n(-c3ccccc3)n2)[C@H](C)C1 | 0.0077 | 0.072 | –
CCOC(=O)N1CCN(C(=O)[C@H](CCC(=O)O)NC(=O)c2cc(OCC(=O)N3CCC[C@H]3C(=O)NC(C)C)n(-c3ccccc3)n2)CC1 | 0.056 | – | –
CCOC(=O)N1CCN(C(=O)[C@H](CCNS(C)(=O)=O)NC(=O)c2cc(OCC(=O)N3CCC[C@H]3C(=O)NC3CCC3)n(-c3ccccc3)n2)CC1 | 0.023 | – | –
CCOC(=O)N1CCN(C(=O)[C@H](CCC(=O)O)NC(=O)c2cc(OC(C)(C)C(=O)OCC)c3ccc(C)cc3n2)CC1 | 0.086 | 2.6 | –
CCOC(=O)N1CCN(C(=O)[C@H](CC(C)C)NC(=O)c2cc(OCC(=O)N3CCC[C@H]3C(=O)NC3CCC3)n(-c3ccccc3)n2)CC1 | 0.207 | > 5 | –
CCOC(=O)N1CCN(C(=O)[C@H](CCNC(C)=O)NC(=O)c2cc(OCC(=O)N3CCC[C@H]3C(=O)NC3CCC3)n(-c3ccccc3)n2)CC1 | 0.042 | 0.675 | –
CCNC(=O)[C@@H]1CCCN1C(=O)COc1cc(C(=O)N[C@@H](CCC(=O)O)C(=O)N2CCN(C(=O)OCC)CC2)nn1-c1ccccc1 | 0.303 | 0.475 | –
O=C(O)CC[C@H](NC(=O)c1cc(OCC(=O)N2CCC[C@H]2C(=O)NC2CCC2)n(-c2ccccc2)n1)C(=O)N1CCN(C(=O)Oc2ccccc2)CC1 | 0.071 | 1.08 | –
CCOC(=O)N1CCN(C(=O)[C@H](CCC(=O)O)NC(=O)c2cc(OCC(=O)N3CCC[C@H]3C(=O)NC)n(-c3ccccc3)n2)CC1 | 0.536 | 1.46 | –
CCOC(=O)N1CCN(C(=O)[C@H](CCC(=O)O)NC(=O)c2cc(=O)n(-c3ccccc3)[nH]2)CC1 | > 5 | > 10 | –
